# GSK3A inh – blockers of GSK3A enzyme activity – biochemical, luminescence, cell-free homogeneous, HTS, primary screen. Glycogen synthase kinase-3 alpha (Homo sapiens), P49840. GSK-3 alpha kinase, ADP-Glo luminescence, 60 min. 0.1% of 320,000 active. inhibition, % at 10 µM. AID 2650, 2010;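 active = more than half of replicates show inhibition above 20%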;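 note: GST-tagged GSK-3 alpha with peptide substrate and 25 µM ATP; 0% = DMSO neutral wells and 100% = GW8510 positive control wells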
# Target sequence (P49840 whole entry, looked up): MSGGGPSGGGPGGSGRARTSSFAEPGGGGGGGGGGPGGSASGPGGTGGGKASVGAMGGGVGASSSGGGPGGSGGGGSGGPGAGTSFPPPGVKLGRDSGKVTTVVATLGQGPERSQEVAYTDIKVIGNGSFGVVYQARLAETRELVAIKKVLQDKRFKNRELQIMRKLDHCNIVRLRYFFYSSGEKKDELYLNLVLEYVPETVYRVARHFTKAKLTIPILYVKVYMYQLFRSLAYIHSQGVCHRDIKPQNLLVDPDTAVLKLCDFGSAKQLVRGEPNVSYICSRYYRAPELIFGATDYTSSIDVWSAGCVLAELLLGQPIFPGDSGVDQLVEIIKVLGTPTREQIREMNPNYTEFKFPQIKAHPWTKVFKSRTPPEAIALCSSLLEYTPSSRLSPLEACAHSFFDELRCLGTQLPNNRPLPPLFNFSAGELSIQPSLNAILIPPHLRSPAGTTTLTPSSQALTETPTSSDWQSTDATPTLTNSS
# GSK3beta inhib – human GSK3beta kinase inhibitors, primary screen, biochemical, cell-free homogeneous, HTS | Glycogen synthase kinase-3 beta (Homo sapiens), P49841 | GST-GSK3beta kinase, ADP-Glo luminescence, 60 min; stronger effect = lower value | activity score (negative = inhibition), % at 10 µM | 0.038% of 300,000 active;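 active = more than half of replicate wells score below -50%, meaning over 50% inhibition versus plate controls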;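 note: 0% = median DMSO wells and -100% = median GW8510 positive control wells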
#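 Assay system: GST-tagged human GSK3beta kinase, cell-free; Input: 1.6 ng GSK3beta; Medium: Tris/MgCl2 kinase buffer; Timing: 60 min enzyme reaction, room temperature; Signal: ADP-Glo luminescence quantifying ADP generated by kinase; Evaluation: score relative to plate controls; Benchmarks: DMSO neutral wells and GW8510 at 20 µM as positive.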
# SR-BI uptake up – activators of SR-BI mediated DiI-HDL uptake, primary screen, ldlA[mSR-BI] CHO cells, DiI fluorescence | activation, % at 12.5 µM | 3 h; 100 = double the neutral-control signal | 0.096% of 320,000 active;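 active = mean replicate activation of at least 60% and every replicate at or above 60%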;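 note: 0% = median plate neutral-control signal and 100% = twice that signal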
#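 Assay system: CHO ldlA[mSR-BI] cells, LDL receptor-null, SR-BI overexpressing; medium: Ham's F12 with 0.5% BSA, HEPES 25 mM, pH 7.4; also added: DiI-HDL 10 µg/mL; timing: 3 h uptake period with compound, 37 °C; signal: DiI fluorescence, bottom read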
# SR-BI DiI inh – inhibitors of SR-BI mediated HDL lipid uptake, primary screen, ldlA[mSR-BI] cells, fluorescence, single point | Scavenger receptor class B member 1 (Mus musculus), Q61009 | ldlA[mSR-BI] CHO cells, DiI-HDL uptake fluorescence, 3 h | inhibition, % at 12.5 µM | 0.96% of 320,000 active | AID 488896, 2010;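 active = mean replicate inhibition of at least 70% and a set share of replicates each scoring 70 or more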;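 note: 0% = median of neutral control wells and 100% = median of positive control wells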
# CDK5 inh – inhibitors of human CDK5/p35 kinase, primary screen, biochemical, single concentration; Cyclin-dependent kinase 5 (Homo sapiens) + Cyclin-dependent kinase 5 activator 1 (Homo …; Recombinant CDK5/p35, ADP-Glo luminescence, 60 min; inhibition, % at 10 µM; 0.01% of 330,000 active; AID 488839, 2010;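 active = highest replicate inhibition of at least 50% and at least 75% of replicates reaching 50%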;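 note: plate controls were DMSO neutral control for no effect and GW8510 at 10 µM for full effect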
# The depositor's hits bear a star; / = no result given. Rows were chosen to be rich in hits. Some 1.1% of all compounds tested hit in one or more screens of this group.
SMILES,GSK3A inh,GSK3beta inhib,SR-BI uptake up,SR-BI DiI inh,CDK5 inh
COc1ccc(C(=O)NNC(=O)c2cc3ccccc3cc2O)cc1,-8,1,-115,115*,-4
CC(C)N=c1cc2n(-c3ccc(Cl)cc3)c3ccccc3nc-2cc1Nc1ccc(Cl)cc1,0,1,-83,83*,1
CCn1c(NCc2cc(Cl)ccc2O)nc2ccccc21,1,-4,/,/,0
Cc1nn(-c2ccccc2)c(N2CCCC2)c1/C=N/NC(=O)c1cc(-c2cccnc2)nc2ccccc12,-1,2,-89,89*,0
O=C(Nc1ccc(Cl)cc1)N[C@@H]1c2c(ccc3ccccc23)OC[C@@H]1CO,-8,0,-82,82*,-1
CC12CN3CC(C)(CN(C1)C3c1ccc(Cl)cc1Cl)C2O (configuration not stated),1,-1,79*,-79,-1
CN(C)S(=O)(=O)c1cccc(C(=O)Nc2cc(Cl)cc(Cl)c2)c1,-2,-14,-73,73*,-1
Cc1ccc(NC(=O)Cn2c(=O)ccn(Cc3ccccc3)c2=O)cc1S(=O)(=O)N1CCOCC1,/,/,-35,35,0
O=C(N/N=C/c1cc(O)ccc1Br)c1cccnc1,-2,-3,-77,77*,1
O=C(c1c[nH]c2ccccc2c1=O)N1CCCCCC1,-1,-1,0,0,0
C/C(CCc1oc2c(Br)cc(Br)cc2c1-c1ccc(C)o1)=N\O,-5,0,-78,78*,-1
CCOc1ccc(NC(=O)CCC(=O)c2ccc(F)cc2)cc1,1,2,11,-11,0
N#C/C(=C/c1ccc(-c2ccc([N+](=O)[O-])cc2)o1)C(=O)Nc1nc(-c2cccs2)cs1,/,/,-88,88*,2
CCn1cc(CN2CCc3c([nH]c4ccccc34)C2c2ccc(F)c(OC)c2)c(C)n1 (configuration not stated),1,1,-28,28,0
Cn1cc(C(=O)c2ccc(Cl)cc2Cl)cc1C(=O)N/N=C(\N)COc1ccc(Cl)cc1,0,-2,/,/,-1
COc1ccc(NC(=O)c2oc3cc(C)c(C)cc3c2C)c(OC)c1,2,-4,-1,1,-1
CCc1nnc(NC(=O)c2ccc(OCc3c(C)noc3C)c(OC)c2)s1,-1,3,-84,84*,3
COc1cc([N+](=O)[O-])cc(/C=N/NC(=O)c2cc(-c3ccccc3)nc3ccccc23)c1O,0,-1,-117,117*,-1
Cc1ccc(-c2cc(C(F)F)n3ncc(C(=O)N4CCN(c5ccccn5)CC4)c3n2)cc1,1,-2,-77,78*,-10
CCc1nnc(NC(=O)Cc2ccc(OCc3c(C)noc3C)cc2)s1,-2,0,/,/,2
Cc1cc(Nc2nc3ccccc3nc2Cl)n(-c2ccc([N+](=O)[O-])cc2)n1,0,-1,-79,79*,1
COc1ccc(-c2sc3cc4c(cc3c2C#Cc2ccc(N)cc2)OCO4)cc1,-1,/,-93,93*,-1
COc1cc(/C=N/NC(=O)c2sc(N)c(C#N)c2C)ccc1O,65*,-45,-40,40,3
O=C(Nc1sc2c(c1-c1nc3ccccc3[nH]1)CCCC2)C1CCCC1,-2,-2,-89,89*,0
CCOc1cccc2cc(C(=O)NCc3ccc(Cl)cc3)c(=N)oc12,-3,4,32,-32,-1
Cn1c(-c2ccc(F)cc2)cnc1NCc1ccccc1F,1,0,-88,88*,1
COc1cc2ccccc2cc1C(=O)OCC(=O)N(C)c1c(N)n(Cc2ccccc2)c(=O)[nH]c1=O,1,2,-40,40,1
COc1ccc(-c2cc(=O)oc3c(C)c(OC(C)C(=O)NCc4ccccn4)ccc23)cc1 (configuration not stated),-1,4,-77,77*,-1
COc1ccc2c(c1)C1NC(=S)NC(C)(O2)C1C(=O)Nc1ccc(Cl)cc1 (configuration not stated),2,2,-80,80*,1

# Bioassay records as filed in PubChem.
